Results from paper PMC10798254 (Indian Journal of Nuclear Medicine : IJNM : The Official …, 2023).
One block for each molecule: values may come before it.

Experiments:
[1] = system: carcinoma prostate; test: Detection of metastatic disease in carcinoma prostate, PET-CT; format: in vivo, patients; conditions: for detection rate, lymph nodes: 50 patients, head-to-head; for detection rate, skeletal metastases / detection rate, soft tissue metastases: in vivo
[2] = system: kidney; test: Effect of probenecid on renal uptake of 68Ga-DOTATATE and 68Ga-PSMA11; format: in vivo, Wistar rats; conditions: control versus experimental groups
[3] = system: Glioblastoma multiforme; test: [64Cu]CuCl2 PET in glioblastoma multiforme; format: in vivo, patients
[4] = target: T1, CXCR4 receptors (Homo sapiens, UniProt P61073); format: in vivo, patients
T1 sequence (P61073 whole entry): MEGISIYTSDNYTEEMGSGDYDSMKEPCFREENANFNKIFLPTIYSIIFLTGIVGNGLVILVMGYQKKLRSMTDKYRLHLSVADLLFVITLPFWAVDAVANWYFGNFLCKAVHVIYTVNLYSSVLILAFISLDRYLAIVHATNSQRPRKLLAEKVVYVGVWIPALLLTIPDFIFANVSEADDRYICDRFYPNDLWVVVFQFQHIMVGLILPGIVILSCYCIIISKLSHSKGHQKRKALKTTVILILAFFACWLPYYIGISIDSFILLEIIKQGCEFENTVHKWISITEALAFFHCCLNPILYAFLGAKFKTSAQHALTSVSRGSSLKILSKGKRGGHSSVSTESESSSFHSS

[5] = system: RGD binding integrins; format: in vivo, patients
[6] = target: T1, CXCR4 receptors; design: species or system patients; conditions: in vivo
[7] = Biodistribution and dosimetry of 177Lu-DOTA-rituximab; format: in vivo, patients
Outline: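 22 patients received a diagnostic administration, mean 288.6 MBq. Blood clearance, organ residence times and effective half-life were derived. Whole-body and organ (liver, spleen, kidneys, bone marrow) absorbed doses were expressed per MBq using OLINDA/EXM v2.1.1.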

[8] = system: B16F10 cells; test: Cell binding; format: cell-based; conditions: plateau after 30 minutes
[9] = system: melanoma tumor (B16F10); test: In-vivo biodistribution; design: species or system C57BL6 mice; conditions: mouse
[10] = system: BIRADS-V breast lesions; test: 99mTc-MDM scintimammography; format: in vivo, patients
Outline: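 For labelling, 15–20 mCi sodium pertechnetate was added to the kit vial and made up to 1.5 ml with 0.9% NaCl. It was incubated 15–20 min, then 0.22 µm filtered. 15–20 mCi was injected i.v. under the gamma camera. Spot views (anterior/posterior and lateral prone) were taken at 10, 60 and 180 min, and uptake mean and SD calculated at each time.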

[11] = system: U87; conditions: temozolomide sensitive line; stated in methods, ref not given; cited from earlier work
[12] = system: LN18; conditions: temozolomide resistant line; stated in methods, ref not given; cited from earlier work
[13] = In-vitro stability of 99mTc-glibenclamide; format: physicochemical; conditions: solution in PEG 400, ethanol, DMSO stored at 2-8 C, without lyophilization
[14] = system: mCRPC with liver metastases; test: [177Lu]Lu-PSMA-617 in mCRPC with liver metastases; format: in vivo, patients
[15] = system: papillary thyroid carcinoma; test: Empirical radioiodine therapy in papillary thyroid carcinoma; format: in vivo, patients; conditions: of 100
Outline: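 100 papillary thyroid carcinoma patients received 1–3 empirical radioiodine ablations and were followed from 6 months to 12 years. Histologies were classical, follicular, oncocytic, tall cell and microcarcinoma. Disease status was judged from serum thyroglobulin trend during follow-up.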

[16] = system: thyroid remnant; test: 131I remnant ablation in differentiated thyroid cancer; format: in vivo, patients
[17] = system: peripheral blood lymphocytes; test: Cytokinesis block micronuclei assay after therapeutic 131I; format: in vivo, patients
Outline: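 Blood was drawn from 18 thyroid cancer patients before and 72 hrs after a single oral therapeutic 131I dose (5.7 ± 2.1 GBq). Nine healthy volunteers served as controls. Samples were run by standard cytokinesis-block micronucleus protocol, scoring MN, NBUDs and NBR per 1000 binucleate PBLs.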

[18] = system: estrogen receptor-positive (ER+) tumors; test: Tumor localization of 99mTc-; format: in vivo
[19] = Stability of 68Ga-FAPI till 4 hrs by ITLC; format: physicochemical
[20] = RCP of 68Ga-FAPI over time by TLC and HPLC; format: physicochemical
Outline: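 Radiolabelled yield and RCP of the product were assessed by gradient HPLC and by TLC, using 0.1M sodium citrate and 50% acetonitrile as solvents. Physical appearance, pH and colour were also checked.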

[21] = system: HeLa cells (PDL-1); test: Cell binding; format: cell-based, human; conditions: plateau after 30 minutes
[22] = system: HeLa xenograft; test: In-vivo biodistribution; design: species or system SCID mice; conditions: mouse
[23] = target: amyloid-beta (Aβ42) (Homo sapiens, UniProt P05067); test: Binding to synthetic Aβ42 peptide and molecular modeling; conditions: compared to monomeric counterparts
Chain of amyloid-beta (Aβ42) (P05067 672-713): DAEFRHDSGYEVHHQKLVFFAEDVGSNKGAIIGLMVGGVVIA

[24] = system: metastatic pheochromocytoma and paraganglioma; test: I-131 MIBG therapy of metastatic pheochromocytoma and paraganglioma; format: in vivo, patients
[25] = system: medullary thyroid cancer; test: 131I-mIBG therapy of medullary thyroid cancer; format: in vivo, patients
Outline: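 131I-mIBG given as dose-adjusted intravenous infusions in 100 ml 0.9% sodium chloride by syringe pump over 3 hours, at 30.5 to 120 mCi per dose. Twenty-three therapy doses in total, 1–4 per patient.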

[26] = system: HCC827; test: Methylene blue IC50 assay; format: cell-based; conditions: Homo sapiens
[27] = system: NCI-H1975; test: Methylene blue IC50 assay; format: cell-based; conditions: Homo sapiens
[28] = system: NCI-H3255; test: Methylene blue IC50 assay; format: cell-based; conditions: Homo sapiens
[29] = system: QG56 (wild-type EGFR); test: Methylene blue IC50 assay; format: cell-based; conditions: Homo sapiens, QG-56
[30] = system: metastatic prostate cancer; test: 99mTc-PSMA SPECT/CT vs 68Ga-PSMA PET/CT lesion detection; format: in vivo, patients
Outline: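 61 male patients with metastatic prostate cancer (mean age 67 ± 7.82 years) received i.v. 99mTc-PSMA, mean 12.82 ± 1.15 mCi. Anterior and posterior whole-body images were taken at 2.0 and 4.0 h on a dual-head gamma camera (matrix 256×1024, 12 cm/min). Lesion counts were compared against 68Ga-PSMA.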

Molecule: O=C([O-])CN(CCN(CC(=O)[O-])Cc1cc(CCC(=O)NCCCCCC(=O)NCCCC[C@H](NC(=O)N[C@@H](CCC(=O)O)C(=O)O)C(=O)O)ccc1[O-])Cc1cc(CCC(=O)O)ccc1[O-].[68Ga+3].[OH3+] [^68Ga-PSMA-11]
detection rate, lymph nodes [1]: 99% | detection rate, skeletal metastases [1]: 99% | detection rate, soft tissue metastases [1]: 85.4%

change in kidney excretion pattern [2]: no significant change
Molecule: CCCN(CCC)S(=O)(=O)c1ccc(C(=O)O)cc1 [probenecid, Probenecid]

SUVmax ([3]; first imaging, 2 patients): 1.12
Molecule: [64Cu+2].[Cl-].[Cl-] [^64CuCl2, 64-copper chloride]
detection rate, lymph nodes [1]: 79% | detection rate, skeletal metastases [1]: 77.3% | detection rate, soft tissue metastases [1]: 80.6% | tolerability ([3]; in vivo): well-tolerated

increase in mean SUVmax, PD ([4]; n = 3): 9.8% | percent decrease in mean SUVmax, VGPR ([4]; n = 6): 68.8% | percent decrease in mean SUVmax, CR ([4]; n = 9): 78.6% | percent decrease in mean SUVmax, PR ([4]; n = 12): 43.3% | overall sensitivity ([5]; in vivo): 92.86% | overall specificity ([5]; in vivo): 100% | skeletal metastatic lesions seen ([5]; of 23): 78.26% | patients positive for the disease ([5]; of 30): 86.66% | soft tissue lesions seen ([5]; of 47): 100% | lung lesions seen ([5]; of 130): 90% | lesions with uptake ([5]; of 200 lesions): 91% | lesions with increased tracer uptake [6]: 55 lesions
Molecule: ^18F-FDG

Molecule: ^177Lu-DOTA-rituximab
effective half-life ([7]; 22 patients): 104.5 ± 22 h | mean WB radiation absorbed dose ([7]; OLINDA/EXM): 0.208 ± 0.03 mGy/MBq | mean WB effective dose ([7]; in vivo): 0.196 ± 0.05 mGy/MBq | mean radiation absorbed dose, bone marrow ([7]; in vivo): 0.136 ± 0.02 | mean radiation absorbed dose, kidneys ([7]; in vivo): 1.01 ± 0.42 mGy/MBq | mean radiation absorbed dose, liver ([7]; in vivo): 0.613 ± 0.21 mGy/MBq | mean radiation absorbed dose, spleen ([7]; in vivo): 1.68 ± 2 mGy/MBq

Molecule: [^177Lu]Lu-DOTA-Bevacizumab
binding in cells [8]: Approximately 32 ± 3% | accumulation in tumor [9]: 8.2 ± 2.7 % ID/g

mean Tu:Bkg ratio ([10]; Prone Lateral, 10min): 1.89 ± 0.578 | mean Tu:Bkg ratio ([10]; Prone Lateral, 1hr): 1.95 ± 0.717 | mean Tu:Bkg ratio ([10]; Prone Lateral, 3hrs): 2.059 ± 0.728 | mean Tu:Bkg ratio ([10]; anterior view, 10min): 2.606 ± 0.601 | mean Tu:Bkg ratio ([10]; anterior view, 3hrs): 3.04 ± 1.114
Molecule: DTPA-bis-methionine [^99mTc-MDM]

Molecule: Cn1nnc2c(C(N)=O)ncn2c1=O [temozolomide]
IC50 [11]: 10000 to 100000 nM | IC50 [12]: 400000 to 500000 nM

period for which solubilized drug solution was labeled efficiently [13]: 2 months
Molecule: COc1ccc(Cl)cc1C(=O)NCCc1ccc(S(=O)(=O)NC(=O)NC2CCCCC2)cc1 [GBD, Glibenclamide]

Molecule: [^177Lu]Lu-PSMA-617
Grade 3 anemia ([14]; 2/18 patients): 11.1% | ORR ([14]; 4/14 patients): 28.6% | best PSA-RR (PSA decline of ≥50%) ([14]; 4/16 patients, median cumulative 11.1 GBq over 1-7 cycles): 25% | median OS ([14]; 95% CI: 11.5-14.5): 13.0 months

Molecule: [131IH] [radioiodine]
progression post empirical therapy [15]: Fifty-two | regression of disease (decreasing serum thyroglobulin) [15]: 38 patients | successful remnant ablation ([16]; baseline S Tg <12.3): 84.1% | successful remnant ablation ([16]; baseline S Tg more than 12.3): 21.2% | patients with successful ablation in a single dose ([16]; of 383, 70.3 ± 33.6 mCi): 251 patients | NBUDS /1000 BN PBLs post exposure ([17]; 72 hrs after 5.7 ± 2.1 GBq, Pre 7.4 ± 5.3, n = 18): 11.9 ± 7.2 | NBR /1000 BN PBLs post exposure ([17]; 72 hrs after exposure, Pre 5.7 ± 4.4): 14.4 ± 8.1

T/M ratio ([18]; at 2.0 hours): 1.11 ± 0.34 | increase in tumor localization ([18]; in vivo): fivefold
Molecule: CC12CCC3c4ccc(O)cc4CCC3C1CCC2(O)c1cn(CCNC(=O)CN(CCN(CCN(CC(=O)O)CC(=O)NCCn2cc(C3(O)CCC4C5CCc6cc(O)ccc6C5CCC43C)nn2)CC(=O)O)CC(=O)O)nn1 (stereo not drawn) [^99mTc[(EST)2DT], 5,8-bis(carboxymethyl)-13-(4-(3,17-dihydroxy-13-methyl-7,8,9,11,12,13,14,15,16,17-decahydro-6H-cyclopenta[α]phenanthren-17-yl)-1H-1,2,3-triazol-1-yl)-2-(2-(2-(4-(3,17-dihydroxy-13-methyl-7,8,9,11,12,13,14,15,16,17-decahydro-6H-cyclopenta[α]phenanthren-17-yl)-1H-1,2,3-triazol-1-yl)ethylamino)-2-oxoethyl)-10-oxo-2,5,8,11-tetraazatridecane-1-carboxylic acid, metal not drawn]

stability (RCP) at 4 hrs [19]: 96.31% | RCP by TLC ([20]; 0.1M Na citrate, 30 min): 98.84±0.7% | RCP by TLC ([20]; 0.1M Na citrate, 1 h): 98.27±0.81% | RCP by TLC ([20]; 0.1M Na citrate, 2 h): 97.18±1.5% | RCP by TLC ([20]; 50% acetonitrile, 30 min): 98.24±0.86% | RCP by TLC ([20]; 50% acetonitrile, 1 h): 97.84±0.98% | RCP by TLC ([20]; 50% acetonitrile, 2 h): 96.89±1.1% | RCP by HPLC ([20]; 30 min): 100% | RCP by HPLC ([20]; 1 h): 100% | RCP by HPLC ([20]; 2 h): 100%
Molecule: N#C[C@@H]1CC(F)(F)CN1C(=O)CNC(=O)c1ccnc2ccc(OCCCN3CCN(C(=O)CN4CCN(CC(=O)[O-])CCN(CC(=O)[O-])CCN(CC(=O)[O-])CC4)CC3)cc12.[68Ga+3] [68Ga-DOTA-FAPI04]

Molecule: [^90Y]Y-CHX-A”-DTPA-Atezolizumab
binding with cells [21]: ~ 18 ± 3.5% | retention in the tumor [22]: 5.2 ± 2.5 % ID/gm

Molecule: CN(CCOc1ccc(C(=O)/C=C/c2ccc(N(C)C)cc2)cc1)CCOc1ccc(C(=O)/C=C/c2ccc(N(C)C)cc2)cc1 [¹¹C-(Chal)2DEA-Me, (2E,2′E)-1,1′-((((methylazanediyl)bis(ethane-2,1-diyl))bis(oxy))bis(4,1-phenylene))bis(3-(4-(dimethylamino)phenyl)prop-2-en-1-one)]
binding affinity [23]: superior binding affinity compared to monomeric counterparts

Molecule: N=C(N)NCc1cccc([131I])c1 [I-131 MIBG, Metaiodobenzylguanidine]
immediate side effect post therapy ([24]; 20 patients): only one patient experienced severe vomiting | patients with symptomatic relief ([24]; in vivo): 70% | progressive disease ([24]; in vivo): 9/20 | partial response ([24]; ~100mCi i.v. per therapy): 11/20 | calcitonin levels remained stable ([25]; 30.5 to 120 mCi per dose, 1-4 doses): 8/13 | calcitonin levels progressed ([25]; in vivo): 5/13 | regression on repeat mIBG scans ([25]; in vivo): 3/12 | side effects ([25]; in vivo): no reported side effects

IC50 [26]: 2 nM | IC50 [27]: […] | IC50 [28]: […] | IC50 [29]: 1800 nM
Molecule: C=CC(=O)Nc1cc(Nc2nccc(-c3cn(C)c4ccccc34)n2)c(OC)cc1N(C)CCN(C)C [Osimietinib, Osimertinib]

Molecule: [^90Y]Y-CHX-A”-DTPA-Bevacizumab
binding in cells [8]: Approximately 32 ± 3% | accumulation in tumor [9]: 8.2 ± 2.7 % ID/g

Molecule: O=C([O-])CN(CCN(CC(=O)[O-])Cc1cc(CCC(=O)NCCCCCC(=O)NCCCC[C@H](NC(=O)N[C@@H](CCC(=O)O)C(=O)O)C(=O)O)ccc1[O-])Cc1cc(CCC(=O)O)ccc1[O-].[68Ga+3].[OH3+] [^68Ga-PSMA]
pelvic lesions detected ([30]; 61 patients): 341 lesions | extra pelvic distant metastatic lesions detected ([30]; in vivo): 237 lesions | total lesions detected ([30]; in vivo): 578 lesions
